Activity calls are given as the source filed them. The rule behind the calls is not given here.

The target in experiment [1] is T1, HSP90 (Plasmodium falciparum 3D7) (UniProt Q8IL32).
T1 sequence (whole entry): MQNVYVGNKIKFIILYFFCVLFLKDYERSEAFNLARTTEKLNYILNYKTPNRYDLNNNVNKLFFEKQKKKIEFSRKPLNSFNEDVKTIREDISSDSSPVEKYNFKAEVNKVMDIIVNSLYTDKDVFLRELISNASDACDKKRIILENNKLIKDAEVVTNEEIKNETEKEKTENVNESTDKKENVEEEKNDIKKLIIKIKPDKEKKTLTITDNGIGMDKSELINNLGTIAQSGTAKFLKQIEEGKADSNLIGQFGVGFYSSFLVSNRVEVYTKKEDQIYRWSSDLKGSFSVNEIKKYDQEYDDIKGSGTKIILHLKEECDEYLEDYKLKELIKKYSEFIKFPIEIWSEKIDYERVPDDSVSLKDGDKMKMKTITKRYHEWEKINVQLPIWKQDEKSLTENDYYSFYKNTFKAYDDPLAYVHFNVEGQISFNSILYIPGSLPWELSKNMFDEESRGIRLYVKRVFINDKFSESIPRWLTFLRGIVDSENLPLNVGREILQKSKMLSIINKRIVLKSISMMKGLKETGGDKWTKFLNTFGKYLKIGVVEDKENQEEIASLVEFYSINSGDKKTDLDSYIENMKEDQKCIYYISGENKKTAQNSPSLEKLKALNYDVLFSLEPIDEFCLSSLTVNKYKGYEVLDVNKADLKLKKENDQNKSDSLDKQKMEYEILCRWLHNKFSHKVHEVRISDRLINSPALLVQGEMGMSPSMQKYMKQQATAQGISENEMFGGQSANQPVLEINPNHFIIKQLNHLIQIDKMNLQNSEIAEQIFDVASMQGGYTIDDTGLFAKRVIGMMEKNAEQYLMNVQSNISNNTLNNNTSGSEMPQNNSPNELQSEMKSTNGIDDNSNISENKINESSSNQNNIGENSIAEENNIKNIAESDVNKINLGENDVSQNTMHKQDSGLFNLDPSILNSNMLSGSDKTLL
The experiment in a line: Binding affinity to recombinant Plasmodium falciparum Hsp90 expressed in Escherichia coli BL21(DE3) pLysS assessed as thermophoresis shift at 50 uM by microscale thermophoresis assay. The method in brief: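 Microscale thermophoresis with fluorescently labeled PfHsp90: ligand-induced change in the protein's movement along a temperature gradient. Each compound tested at a fixed 50 μM. Compounds were held as 10 mM stocks in 100% DMSO at -20 °C.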

In experiment [2] the test system is Plasmodium falciparum. Briefly: Antimalarial activity against Plasmodium falciparum NF54 infected in human erythrocytes assessed as [3H]-hypoxanthine incorporation by scintillation counting analysis. The format is functional, organism-based. The method in brief:
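NF54 parasites grown in human erythrocytes in RPMI 1640 with 0.5% ALBUMAX II, 25 mM Hepes, 25 mM NaHCO3 (pH 7.3), 0.36 mM hypoxanthine and 100 μg/mL neomycin, at 37 °C under 3% O2/4% CO2/93% N2, humidified. IC50 derived in vitro from [3H]hypoxanthine incorporation. Compounds held as 10 mM DMSO stocks at -20 °C.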

In experiment [3] the test system is L6. The experiment in a line: Cytotoxicity against rat L6 cells after 72 hrs by alamar blue assay. The format is cell-based. To be noted: L6, 72 h. A general note: Resazurin is reduced to fluorescent resorufin, in cell work by metabolically active cells.
The target in experiment [4] is Heat shock protein 90 (Plasmodium falciparum, UniProt Q8IC05). The experiment in a line: Binding affinity to recombinant Plasmodium falciparum Hsp90 expressed in Escherichia coli BL21(DE3) pLysS by microscale thermophoresis assay.
Experiment [5] can be described thus: (§1) Binding affinity to recombinant Plasmodium falciparum Hsp90 ISG-LGA mutant expressed in Escherichia coli BL21(DE3) pLysS by microscale thermophoresis assay. A general note: In MST a laser heats a spot of the sample, and binding alters the fluorescence response.
Experiment [6] concerns Plasmodium falciparum. Described as §1.
Experiment [7] addresses Heat shock protein HSP 90-beta (Homo sapiens) (UniProt P08238). Briefly: Binding affinity to recombinant human Hsp90 beta expressed in Escherichia coli BL21(DE3) pLysS by microscale thermophoresis assay.
The subject of experiment [8] is Plasmodium falciparum. Briefly: Antimalarial activity against Plasmodium falciparum K1 infected in human erythrocytes after 72 hrs by DAPI staining-based confocal imaging system. The format is functional, organism-based. To be noted: K1, 72 h.
Experiment [9] has as its system Plasmodium falciparum. Briefly: Antimalarial activity against Plasmodium falciparum 3D7 infected in human erythrocytes after 72 hrs by DAPI staining-based confocal imaging system. The format is functional, organism-based. To be noted: 3D7, 72 h.

Chain of Heat shock protein 90 (Q8IC05 1-745): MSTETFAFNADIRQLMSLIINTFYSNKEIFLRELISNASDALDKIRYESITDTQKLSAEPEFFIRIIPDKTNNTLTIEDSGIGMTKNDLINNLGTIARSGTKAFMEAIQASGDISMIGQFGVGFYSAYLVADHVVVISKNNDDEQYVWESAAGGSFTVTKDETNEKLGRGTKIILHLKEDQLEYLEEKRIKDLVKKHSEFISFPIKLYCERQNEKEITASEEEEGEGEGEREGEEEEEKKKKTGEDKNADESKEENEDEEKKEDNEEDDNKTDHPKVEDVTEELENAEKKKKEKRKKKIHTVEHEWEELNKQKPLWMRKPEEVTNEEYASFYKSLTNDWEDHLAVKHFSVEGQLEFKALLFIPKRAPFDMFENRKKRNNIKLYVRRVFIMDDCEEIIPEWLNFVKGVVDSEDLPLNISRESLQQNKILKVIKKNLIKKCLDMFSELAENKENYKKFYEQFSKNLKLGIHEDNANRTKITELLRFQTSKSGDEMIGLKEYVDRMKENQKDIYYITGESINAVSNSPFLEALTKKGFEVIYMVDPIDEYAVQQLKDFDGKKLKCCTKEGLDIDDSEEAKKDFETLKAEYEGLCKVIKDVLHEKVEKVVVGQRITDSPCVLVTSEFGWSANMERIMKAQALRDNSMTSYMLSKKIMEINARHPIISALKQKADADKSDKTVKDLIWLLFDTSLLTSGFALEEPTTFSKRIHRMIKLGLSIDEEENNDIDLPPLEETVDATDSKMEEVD
Chain of Heat shock protein HSP 90-beta (Homo sapiens) (P08238 whole entry): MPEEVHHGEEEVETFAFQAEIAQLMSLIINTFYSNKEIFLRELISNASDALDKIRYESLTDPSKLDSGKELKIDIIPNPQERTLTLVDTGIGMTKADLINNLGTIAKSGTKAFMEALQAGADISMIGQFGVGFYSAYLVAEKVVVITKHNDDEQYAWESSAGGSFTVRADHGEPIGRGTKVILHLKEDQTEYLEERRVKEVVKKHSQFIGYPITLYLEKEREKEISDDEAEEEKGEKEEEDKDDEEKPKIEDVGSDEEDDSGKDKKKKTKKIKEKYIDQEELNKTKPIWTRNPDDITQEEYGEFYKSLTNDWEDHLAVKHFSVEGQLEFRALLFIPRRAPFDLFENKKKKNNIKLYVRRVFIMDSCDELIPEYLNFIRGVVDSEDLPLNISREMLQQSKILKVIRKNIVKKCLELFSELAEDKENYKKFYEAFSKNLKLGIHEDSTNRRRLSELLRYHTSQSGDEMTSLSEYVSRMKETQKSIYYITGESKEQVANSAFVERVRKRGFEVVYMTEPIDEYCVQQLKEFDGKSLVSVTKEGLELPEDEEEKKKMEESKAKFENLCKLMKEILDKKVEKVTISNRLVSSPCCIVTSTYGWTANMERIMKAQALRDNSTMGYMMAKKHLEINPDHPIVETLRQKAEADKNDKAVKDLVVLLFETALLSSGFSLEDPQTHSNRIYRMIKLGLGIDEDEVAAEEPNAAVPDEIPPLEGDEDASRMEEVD

The term IC50 denotes the midpoint of a concentration-inhibition curve. On to `O=C(c1ccccc1)N1CCN(CC(O)Cn2c3ccc(Br)cc3c3cc(Br)ccc32)CC1` (centres undefined), for which, in experiment [1], the Activity came to 6.95 U. In addition, the results for the IC50 in experiment [2] and in [3] were 2.34 µM and 10.2 µM, respectively.

Consider `CN(C)CC(O)Cn1c2ccc(Br)cc2c2cc(Br)ccc21` (centres undefined), for which, in [1], the Activity worked out at 0.41 U. For the same compound, the figures for the IC50 in [2] and in experiment [3] were 1.67 µM and 3.66 µM, respectively.

`CC(C)NCC(O)Cn1c2ccccc2c2ccccc21` (centres undefined): the Activity in [1] came to 2.71 U. In addition, the concentration for half-maximal inhibition (IC50) amounted to 1.44 µM in experiment [2] and 26.5 µM in experiment [3].

Regarding `OC(CN1CCN(Cc2ccccc2)CC1)Cn1c2ccc(Br)cc2c2cc(Br)ccc21` (centres undefined), the Activity in experiment [1] turned out to be 6.64 U. Further, the figures for the IC50 in experiment [2] and in experiment [3] were 0.095 µM and 3.67 µM, respectively.

Usually Kd stands for the constant that tells how readily two partners part at equilibrium. On to `O=C(c1ccccc1)N1CCN(CC(O)Cn2c3ccc(Cl)cc3c3cc(Cl)ccc32)CC1` (centres undefined), for which, in experiment [4], the Kd is 25.6 µM. Moreover, the Activity in experiment [1] came to 6.71 U. In addition, the half-maximal inhibitory concentration (IC50) was determined as 1.13 µM in experiment [2] and 9.72 µM in experiment [3].

In the case of `COC1=C2C[C@@H](C)C[C@H](OC)[C@H](O)[C@@H](C)/C=C(\C)[C@H](OC(N)=O)[C@@H](OC)/C=C\C=C(/C)C(=O)NC(=CC1=O)C2=O` [GELDANAMYCIN], the Kd in [5] is 0.51 µM.

Take `OC(CN1CCN(Cc2ccccc2)CC1)Cn1c2ccc(Cl)cc2c2cc(Cl)ccc21` (centres undefined): the outcome in experiment [6] and in experiment [7] was inactive. In addition, the Kd in experiment [4] stood at 28.1 µM. Also, in experiment [1], the Activity turned out to be 6.41 U. In addition, the figures for the IC50 in experiment [2] and in experiment [3] were 0.082 µM and 3.6 µM, respectively.

Consider `CCC(C)NCC(O)Cn1c2ccc(Cl)cc2c2cc(Cl)ccc21` (centres undefined), for which the Activity in experiment [1] is 3.85 U. Besides, the IC50 in [2] is 1.56 µM; in experiment [3], 0.975 µM.

Take `CC1CCCC(C)N1CC(O)Cn1c2ccccc2c2ccccc21` (centres undefined): the Activity in experiment [1] was found to be 0.6 U. Further, the half-maximal inhibitory concentration (IC50) is 4.97 µM in experiment [2] and 37.7 µM in [3].

In the case of `O=C(c1ccccc1)N1CCN(CC(O)Cn2c3ccccc3c3ccccc32)CC1` (centres undefined), the Activity in experiment [1] stood at 3.33 U. The 50% inhibitory concentration (IC50) in experiment [2] stood at 14.9 µM; in [3] it was 25.2 µM.

As for `CC(C)(CO)NCC(O)Cn1c2ccccc2c2ccccc21` (centres undefined), the Activity in experiment [1] was 0.49 U. In addition, the 50% inhibitory concentration (IC50) in experiment [2] was 10.1 µM; in experiment [3], 6.22 µM.

In the case of `OC(CN1CCOCC1)Cn1c2ccc(Br)cc2c2cc(Br)ccc21` (centres undefined), in experiment [1], the Activity turned out to be 6.87 U. Moreover, the concentration for half-maximal inhibition (IC50) in [2] is 2.08 µM; in experiment [3], 11.6 µM.

For the compound `OC(CN1CCOCC1)Cn1c2ccc(Cl)cc2c2cc(Cl)ccc21` (centres undefined), in [1], the Activity worked out at 8.19 U. For the same compound, the IC50 in [2] came to 1.23 µM; in [3] it was 9.72 µM.

Consider `OC(CN1CCCCCC1)Cn1c2ccccc2c2ccccc21` (centres undefined), for which the Activity in experiment [1] worked out at 1.11 U. The values for the IC50 in experiment [2] and in experiment [3] were 7.79 µM and 6.85 µM, respectively.

For `OC(CNC1CCCCC1)Cn1c2ccccc2c2ccccc21` (centres undefined), in experiment [1], the Activity was determined as 1.49 U. Moreover, the IC50 in experiment [2] amounted to 0.162 µM; in [3], 3.67 µM.

In the case of `CCC(CC)NCC(O)Cn1c2ccccc2c2ccccc21` (centres undefined), the Activity in [1] came out at 0.24 U. Besides, the IC50 was 12.7 µM in [2] and 7.38 µM in experiment [3].

For `CC(C)(C)NCC(O)Cn1c2ccccc2c2ccccc21` (centres undefined), the Activity in experiment [1] worked out at 0.725 U. The IC50 in experiment [2] was 2.08 µM; in [3], 7.21 µM.

Take `CC(C)NCC(O)Cn1c2ccc(Cl)cc2c2cc(Cl)ccc21` (centres undefined): the 50% inhibitory concentration (IC50) in [8] was 0.48 to 1.8 µM; in experiment [9], 0.48 to 1.8 µM; in [2], 0.07 to 0.082 µM; in experiment [3], 2.61 µM. In addition, in [1], the Activity amounted to 8.38 U.

With `OC(CNC1CCCCC1)Cn1c2ccc(Cl)cc2c2cc(Cl)ccc21` (centres undefined), the Activity in experiment [1] came out at 5.88 U. The IC50 worked out at 0.086 µM in [2] and 3.34 µM in experiment [3].

Consider `OC(CN1CCN(Cc2ccccc2)CC1)Cn1c2ccccc2c2ccccc21` (centres undefined), for which the Activity in experiment [1] came out at 6.68 U. The IC50 in experiment [2] turned out to be 0.994 µM; in experiment [3] it was 10.8 µM.

These data come from ChEMBL document CHEMBL4431313, “Inhibition of Plasmodium falciparum Hsp90 Contributes to the Antimalarial Activities of Aminoalcohol-carbazoles” (J Med Chem, 2016).
